For 15 molecules, Ratio, Ki and Efficacy results are on record in ChEMBL document CHEMBL1138658, “Novel 2-aminotetralin and 3-aminochroman derivatives as selective serotonin 5-HT7 receptor agonists and antagonists” (J Med Chem, 2004).

Broadly, the Ki is the dissociation constant of the complex between target and ligand, obtained from inhibition or displacement. Low values mean higher affinity, high ones lower affinity.

Each structure is given as a SMILES string. Some results are limits rather than exact numbers.

The species named for one assay is Rattus norvegicus. The assay can be described thus: Inhibition of 3[H]8-OH--DPAT and [3H]5-HT binding to 5-hydroxytryptamine 1A receptor and 5-hydroxytryptamine 7 receptor in rat. Summed up:
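Displacement binding with [3H]-8-OH-DPAT at 5-HT1A in rat hippocampal cells, and with [3H]-5-HT at rat 5-HT7 expressed in CHO or Sf9 cells.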

Assay [1] deals with 5-hydroxytryptamine receptor 7 (Rattus norvegicus, UniProt P32305). The assay is described as follows: Inhibition of [3H]-5-HT binding to rat 5-hydroxytryptamine 7 receptor. Summed up:
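Rat 5-HT7 receptor expressed in CHO or Sf9 cells; [3H]-5-HT radioligand displacement.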

The target of assay [2] is T1, 5-hydroxytryptamine receptor 1A (Rattus norvegicus, UniProt P19327).
T1 sequence (P19327 whole entry): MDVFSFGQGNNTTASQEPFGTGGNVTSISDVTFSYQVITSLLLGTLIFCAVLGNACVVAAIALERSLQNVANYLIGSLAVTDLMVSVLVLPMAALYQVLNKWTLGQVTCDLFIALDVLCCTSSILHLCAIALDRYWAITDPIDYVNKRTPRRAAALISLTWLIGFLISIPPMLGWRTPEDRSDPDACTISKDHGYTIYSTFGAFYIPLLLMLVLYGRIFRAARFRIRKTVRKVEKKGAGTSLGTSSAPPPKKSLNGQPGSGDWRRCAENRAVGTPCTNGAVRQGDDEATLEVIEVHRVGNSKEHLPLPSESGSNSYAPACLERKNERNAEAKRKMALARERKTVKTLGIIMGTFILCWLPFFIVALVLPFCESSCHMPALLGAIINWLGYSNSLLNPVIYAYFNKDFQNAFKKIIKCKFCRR
The assay is described as follows: Inhibition of [3H]8-OH-DPAT binding to rat 5-hydroxytryptamine 1A receptor. The method in brief: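 Radioligand [3H]-8-OH-DPAT; receptor source either CHO cells expressing human 5-HT1A or rat hippocampal cells.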

The target in assay [3] is 5-hydroxytryptamine receptor 7 (Rattus norvegicus) (UniProt P32305). The assay is described as follows: Stimulation of cAMP production in CHO cells expressing rat 5-hydroxytryptamine 7 receptor; Antagonist. The format is functional, cell-based. To be noted: filed as antagonist. Summed up:
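Functional assay in CHO cells expressing rat 5-HT7 receptor, read as cAMP production. Efficacy is expressed as % of the cAMP production stimulated by 5-HT.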

Assay [4] has the same target. The assay can be described thus: Stimulation of cAMP production in CHO cells expressing rat 5-hydroxytryptamine 7 receptor. The format is functional, cell-based. Summed up:
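cAMP production in CHO cells expressing rat 5-HT7 receptor. Efficacy is expressed as percent of the 5-HT-stimulated production.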
In general terms: Cyclic AMP is a second messenger, typically raised through Gs and lowered through Gi signalling.

Assay [5] addresses D(2) dopamine receptor (Homo sapiens) (UniProt P14416). The assay is described as follows: Inhibition of [3H]raclopride binding to Dopamine receptor D2A in human.

Chain of D(2) dopamine receptor (Homo sapiens) (P14416 whole entry, looked up): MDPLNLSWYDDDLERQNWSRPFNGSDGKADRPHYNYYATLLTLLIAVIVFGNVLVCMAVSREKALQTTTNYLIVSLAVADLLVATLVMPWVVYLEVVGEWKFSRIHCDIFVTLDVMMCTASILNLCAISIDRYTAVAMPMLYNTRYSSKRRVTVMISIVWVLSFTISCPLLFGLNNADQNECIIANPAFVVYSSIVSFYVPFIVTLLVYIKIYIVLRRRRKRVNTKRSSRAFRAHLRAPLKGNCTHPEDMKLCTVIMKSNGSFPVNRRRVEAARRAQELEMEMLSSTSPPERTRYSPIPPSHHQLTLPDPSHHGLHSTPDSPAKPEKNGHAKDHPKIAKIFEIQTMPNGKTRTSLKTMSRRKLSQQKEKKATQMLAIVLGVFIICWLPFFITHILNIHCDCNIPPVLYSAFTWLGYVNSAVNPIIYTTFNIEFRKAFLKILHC
Chain of 5-hydroxytryptamine receptor 7 (P32305 whole entry): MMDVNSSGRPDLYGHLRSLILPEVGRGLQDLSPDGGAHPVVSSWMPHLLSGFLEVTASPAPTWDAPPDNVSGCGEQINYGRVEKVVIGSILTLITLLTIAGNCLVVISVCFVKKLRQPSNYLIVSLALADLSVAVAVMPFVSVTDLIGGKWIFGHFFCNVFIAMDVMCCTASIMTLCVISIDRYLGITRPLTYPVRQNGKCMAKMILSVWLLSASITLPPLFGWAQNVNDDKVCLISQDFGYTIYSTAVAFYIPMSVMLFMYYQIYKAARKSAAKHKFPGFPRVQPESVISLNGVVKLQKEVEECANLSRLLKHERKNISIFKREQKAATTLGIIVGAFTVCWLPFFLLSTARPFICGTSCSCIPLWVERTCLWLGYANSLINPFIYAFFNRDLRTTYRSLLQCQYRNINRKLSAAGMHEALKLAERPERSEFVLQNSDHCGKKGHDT
Chain of 5-hydroxytryptamine receptor 7 (Rattus norvegicus) (P32305 whole entry): as above

For `COc1cccc(OC)c1-c1cccc2c1CC[C@H](N)C2`, in the assay listed under Rattus norvegicus, the Ratio was over 12.7. Besides, the Ki was 78.7 nM in assay [1] and over 1000 nM in assay [2].
Consider `O=C1Nc2cccc3c2C1(CCCCN1CCc2sccc2C1)CCC3` (configuration not stated), for which the Ratio in the assay listed under Rattus norvegicus was found to be 79. Besides, the Ki turned out to be 6.46 nM in assay [1] and 513 nM in assay [2]. The Efficacy entry in assay [3] was “Antagonist”.
`O=C1c2ccccc2CCCN1CCN1CCC(n2c(O)nc3cc(F)ccc32)CC1`: in assay [3], the Efficacy entry is “Antagonist”.
Turning to `O=S(=O)(c1ccc2c(c1)CC=C2)N1CCC[C@@H]1CCN1CCC(Oc2ccc(Cl)cc2)CC1`, the Ratio in the assay filed under Rattus norvegicus is 282. Also, the Ki in assay [1] was 1.99 nM; in assay [2], 562 nM. Further, in assay [3], the Efficacy entry is “Antagonist”.
Take `O=C1c2ccccc2CCCN1CCN1CCC(n2c(=O)[nH]c3cc(F)ccc32)CC1`: the Ki in assay [1] is 2.24 nM; in assay [2], 479 nM.
Regarding `CCCN(CCC)[C@H]1COc2c(cccc2-c2c(OC)cccc2OC)C1`, the Ratio in the assay filed under Rattus norvegicus is 27. For the same molecule, the Ki in assay [1] was 6.44 nM; in assay [2] it was 174 nM. The molecule also showed an Efficacy in assay [4] of 154%.
`CCCN(CCC)[C@@H]1COc2c(cccc2-c2ccccc2OC)C1`: the Ratio in the assay listed under Rattus norvegicus came to 1.9. In addition, the Ki in assay [1] turned out to be 364 nM; in assay [5], 2110 nM; in assay [2], 680 nM.
Take `CCCN(CCC)[C@H]1COc2c(cccc2-c2ccccc2OC)C1`: the Ratio in the assay filed under Rattus norvegicus was determined as 3.8. Also, the Ki in assay [1] came to 2.7 nM; in assay [5] it was 512 nM; in assay [2], 10.3 nM. Besides, the Efficacy in assay [4] amounted to 100%.
Turning to `Cc1cccc(C#N)c1-c1cccc2c1-c1cccc3c1[C@@H](C2)N(C)CC3`, the Ratio in the assay listed under Rattus norvegicus was 37. Also, the Ki in assay [5] worked out at 498 nM; in assay [2], 142 nM. In assay [3], the Efficacy result was “Antagonist”.
On to `CCCN(CCC)[C@H]1CCc2c(cccc2-c2ccccc2)C1`, for which the Ratio in the assay filed under Rattus norvegicus was 0.26. Moreover, the Ki in assay [1] is 3.38 nM; in assay [2], 0.87 nM. In assay [4], this molecule displayed an Efficacy of 100%.
Consider `CCCN(CCC)[C@H]1COc2c(cccc2-c2ccc(OC)cc2)C1`, for which the Ki was found to be 12.6 nM in assay [1] and 1.31 nM in assay [2]. In assay [4], this molecule registered an Efficacy of 91%.
As for `COc1cccc(OC)c1-c1cccc2c1OC[C@H](N(C)C)C2`, the Ratio in the assay listed under Rattus norvegicus is over 189. Moreover, the Ki in assay [1] is 5.29 nM; in assay [2], over 1000 nM. In assay [4], this molecule yielded an Efficacy of 28%.
Turning to `CCCN(CCC)[C@H]1CCc2c(cccc2-c2ccccc2OC)C1`, in the assay listed under Rattus norvegicus, the Ratio came to 6.8. Moreover, the Ki is 1.73 nM in assay [1] and 11.7 nM in assay [2]. The Efficacy in assay [4] came to 100%.
Take `CCCN(CCC)[C@H]1CCc2c(cccc2-c2ccc(OC)cc2)C1`: in the assay filed under Rattus norvegicus, the Ratio came out at 0.12. For the same molecule, the inhibition constant (Ki) in assay [1] was determined as 12.4 nM; in assay [2], 1.49 nM.
As for `CCCN(CCC)[C@H]1COc2c(cccc2-c2ccccc2)C1`, the values for the Ki in assay [1] and in assay [2] were 2.92 nM and 1.23 nM, respectively. This molecule had an Efficacy in assay [4] of 100%.
